Series [1] can be described thus: Cytotoxicity against human Daudi cells. The series is classed as cell-based.
Series [2] relates to Human gammaherpesvirus 4. Put plainly: Antiviral activity against Epstein-Barr virus in human H1 cells by DNA hybridization assay. The class given is functional, organism-based. The conditions noted are these: human gammaherpesvirus 4, H1.
Series [3] is described as follows: (§1) Cytotoxicity against MEF. The series is classed as cell-based. As to conditions: mouse, MEF cells.
The nature of series [4]: (§2) Cytotoxicity against HFF by neutral red uptake assay. The class given is cell-based. The conditions noted are these: human, HFF cells. In outline: (§3)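 HFF cultures; cytotoxicity determined by neutral red uptake.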
The next series concerns Murid betaherpesvirus 1. The experiment in a line: Antiviral activity against Murine cytomegalovirus in MEF by plaque reduction assay. The class given is functional, organism-based. Summed up: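 Murine CMV titrated by plaque reduction in mouse embryonic fibroblasts (MEF); EC50 from plaque counts.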
(In general: Plaque reduction counts the foci of infection that form in a cell layer.)

A short description of series [5]: (§4) Cytotoxicity against HFF by visual cytotoxicity assay. As to conditions: human, HFF cells. The series is classed as cell-based. Summed up: (§5)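 Uninfected HFF cultures scored by visual inspection for cytotoxicity in cells unaffected by virus.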
Series [6] can be described thus: Cytotoxicity against human CEM cells. The class given is cell-based. As to conditions: CCRF-CEM cells.
The nature of series [7]: (§6) Cytotoxicity against human replicating KB cells. The series is classed as cell-based. The conditions noted are these: KB cells. Summed up:
(§7)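 Cytotoxicity measured in replicating KB cells, run alongside HSV-1 assays in BSC-1 cells.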

For series [8], the system named is Human alphaherpesvirus 1. The experiment in a line: Antiviral activity against Herpes simplex virus type 1 in HFF assessed as inhibition of virus-induced cytopathic effect. The class given is functional, organism-based. Summed up: (§8)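 HSV-1 and HSV-2 tested in HFF cultures by inhibition of virus-induced cytopathic effect (CPE); cytotoxicity measured by neutral red uptake.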
Background: Damage to the host cells serves as the signal in cytopathic effect assays.

A further series deals with Human alphaherpesvirus 2. Put plainly: Antiviral activity against Herpes simplex virus type 2 in HFF assessed as inhibition of virus-induced cytopathic effect. The class given is functional, organism-based. In outline: as §8
Series [9] relates to Human alphaherpesvirus 3. Put plainly: Antiviral activity against Varicella zoster virus in HFF assessed as inhibition of virus-induced cytopathic effect. The series is classed as functional, organism-based. Summed up: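 VZV in HFF culture; antiviral activity read by cytopathic effect (CPE) inhibition assay.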
Series [10] deals with Human gammaherpesvirus 4. The experiment in a line: Antiviral activity against Epstein-Barr virus in human Akata cells by DNA hybridization assay. The class given is functional, organism-based. As to conditions: human gammaherpesvirus 4, Akata. Summed up: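 EBV replication measured by DNA hybridization assay in Akata cells.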
Series [11] is described as follows: Cytotoxicity against human Akata cells. The class given is cell-based.
A further series has as its system MEF. The description is as §1. The conditions noted are these: mouse, mef. The class given is cell-based.
The subject of series [12] is HFF. The series is described as §2. The series is classed as cell-based. As to conditions: human, hff. In outline:
as §3

The subject of series [13] is HFF. The series is described as §4. The class given is cell-based. The conditions noted are these: human, hff. Summed up: as §5
The subject of series [14] is Human betaherpesvirus 5. Put plainly: Antiviral activity against Human cytomegalovirus Towne in HFF by plaque reduction assay. The series is classed as functional, organism-based. As to conditions: Human betaherpesvirus 5, Towne. In outline:
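HCMV Towne or AD169 grown in human foreskin fibroblast (HFF) cultures; plaque reduction read-out for EC50; cytotoxicity judged visually in HFF cells not infected by virus.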

Series [15] relates to Human betaherpesvirus 5. Put plainly: Antiviral activity against Human cytomegalovirus Towne expressing wild type UL97 phosphotransferase by plaque reduction assay. As to conditions: Human betaherpesvirus 5, Towne. The series is classed as functional, organism-based. In outline:
(§9)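 Plaque reduction with HCMV Towne background strains: wild-type, 2696r (most of UL97 deleted) and E8 (two UL97 point mutations); four drug concentrations, each in duplicate; EC50 read from plaque counts.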

Series [16] relates to Human betaherpesvirus 5. Put plainly: Antiviral activity against cyclopropavir-resistant Human cytomegalovirus 2696r expressing most of UL97 phosphotransferase sequence deleted mutant by plaque reduction assay. As to conditions: Human betaherpesvirus 5, 2696r. The class given is functional, organism-based. In outline: as §9
Series [17] deals with Human betaherpesvirus 5. Put plainly: Antiviral activity against drug-resistant Human cytomegalovirus E8 isolate expressing UL97 phosphotransferase with two point mutation in UL97 gene by plaque reduction assay. As to conditions: Human betaherpesvirus 5, E8. The class given is functional, organism-based. Summed up: as §9
The subject of series [18] is Human alphaherpesvirus 1. Put plainly: Antiviral activity against Herpes simplex virus type 1 in african green monkey BSC1 cells by plaque reduction assay. As to conditions: Human alphaherpesvirus 1, BSC-1. The class given is functional, organism-based. In outline:
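HSV-1 plaque reduction in BSC-1 cells; cytotoxicity determined in replicating KB cells.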

In the next series the test system is KB. The series is described as §6. The conditions noted are these: kb. The class given is cell-based. Summed up: as §7
Series [19] has as its system Human betaherpesvirus 5. Put plainly: Antiviral activity against Human cytomegalovirus AD169 in HFF by cytopathic effect (CPE) inhibition assay. The conditions noted are these: Human betaherpesvirus 5, AD169.
Series [20] deals with Human alphaherpesvirus 3. The experiment in a line: Antiviral activity against Varicella zoster virus in HFF by plaque reduction assay. The series is classed as functional, organism-based. In outline:
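VZV in HFF culture; antiviral activity measured by plaque reduction assay.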

Series [21] concerns Human alphaherpesvirus 1. Put plainly: Antiviral activity against Herpes simplex virus type 1 in african green monkey BSC1 cells by ELISA. The class given is functional, organism-based. The conditions noted are these: Human alphaherpesvirus 1, BSC-1. Summed up:
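HSV-1 in BSC-1 cells, viral antigen measured by ELISA; cytotoxicity determined in replicating KB cells.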
A general note: In an ELISA, binding on a coated surface is turned into a signal by an enzyme label.

Series [22] concerns Human betaherpesvirus 5. Put plainly: Antiviral activity against Human cytomegalovirus AD169 in HFF by cytopathic effect assay. The series is classed as functional, organism-based. As to conditions: Human betaherpesvirus 5, AD169. Summed up: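 HCMV strain AD169 grown in human foreskin fibroblast (HFF) cultures; antiviral effect read as inhibition of virus-induced cytopathic effect (CPE).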

As a reminder, the CC50 is the concentration that lowers cell viability or growth by half. What is called EC50 is the concentration that produces a half-maximal response.

Take `Nc1nc(O)c2ncn(/C=C3/CC34COP(=O)(O)OC4)c2n1` (centres undefined): the CC50 is 150 µM in series [1]; over 301 µM in series [3]; over 301 µM in series [4]; over 100 µM in [5]; over 100 µM in series [6]; over 100 µM in [7]. For the same molecule, the EC50 was over 20 µM with Human gammaherpesvirus 4 [2]; 7.2 µM with Murid betaherpesvirus 1; over 301 µM in the series with Human alphaherpesvirus 1 [8]; 242 µM in the series with Human alphaherpesvirus 2; over 301 µM in the series on Human alphaherpesvirus 3 [9].
Consider `Nc1nc2c(ncn2/C=C2/CC23CCP(=O)(O)OC3)c(=O)[nH]1` (centres undefined), for which the EC50 is over 100 µM in the series on Human gammaherpesvirus 4 [10]; 0.4 µM with Murid betaherpesvirus 1; 2.4 µM in the series on Human betaherpesvirus 5 [14]; 4 µM in the series with Human betaherpesvirus 5 [15]; 3 µM in the series with Human betaherpesvirus 5 [16]; 4 µM in the series with Human betaherpesvirus 5 [17]. The EC50 with Human alphaherpesvirus 1 [18] is 40 µM; in the series with Human alphaherpesvirus 1 [8], over 300 µM; with Human alphaherpesvirus 2 it was over 300 µM; with Human alphaherpesvirus 3 [9], over 300 µM; in the series on Human betaherpesvirus 5 [19] it was 11.6 µM. Also, the CC50 in series [11] (akata) is over 100 µM; in the series with MEF, over 100 µM; with HFF [12], over 300 µM; in the series with HFF [13], over 100 µM; in the series with KB it was over 100 µM.
For the molecule `Nc1nc2c(ncn2COCCO)c(=O)[nH]1` [ACYCLOVIR], in the series on HFF [12], the CC50 was over 300 µM. The EC50 in the series on Human alphaherpesvirus 1 [18] stood at 0.3 µM; with Human alphaherpesvirus 1 [8] it was 1.3 µM; in the series on Human alphaherpesvirus 2, 1.2 µM; in the series on Human alphaherpesvirus 3 [20] it was 4.4 µM.
Take `Nc1nc2c(ncn2/C=C2/CC2(CO)CCP(=O)(O)O)c(=O)[nH]1` (centres undefined): the CC50 in series [11] (Akata cells) and in series [5] was over 100 µM throughout. The EC50 came to 0.13 µM in the series with Murid betaherpesvirus 1; 2.2 µM with Human betaherpesvirus 5 [14]; 3.5 µM in the series on Human betaherpesvirus 5 [15]; 3 µM with Human betaherpesvirus 5 [16]; 3.2 µM in the series with Human betaherpesvirus 5 [17]; 15 µM in the series with Human alphaherpesvirus 1 [21]. In addition, the EC50 with Human alphaherpesvirus 1 [8] amounted to 59.4 µM; in the series on Human alphaherpesvirus 2, 76.5 µM; in the series on Human betaherpesvirus 5 [19], 2.7 µM.
`Nc1nc2c(ncn2/C=C2/CC2(CO)CO)c(=O)[nH]1` [FILOCICLOVIR]: the CC50 in [11] (Akata cells) is 46 µM; in series [3], over 380 µM; in series [4], over 380 µM; in series [5], over 100 µM; in series [7], over 100 µM. The EC50 is 0.27 µM with Murid betaherpesvirus 1; 0.46 µM in the series on Human betaherpesvirus 5 [14]; 0.6 µM with Human betaherpesvirus 5 [15]; 28 µM with Human betaherpesvirus 5 [16]; 8 µM in the series on Human betaherpesvirus 5 [17]; over 100 µM in the series with Human alphaherpesvirus 1 [21]. Also, the half-maximal effective concentration (EC50) in the series on Human alphaherpesvirus 1 [8], with Human alphaherpesvirus 2 and in the series with Human alphaherpesvirus 3 [9] was over 380 µM in each case.
As to `Nc1nc2c(ncn2/C=C2\CC23CCP(=O)(O)OC3)c(=O)[nH]1` (centres undefined), the concentration for a half-maximal effect (EC50) is over 100 µM in the series on Human gammaherpesvirus 4 [10], over 100 µM with Human betaherpesvirus 5 [14], 100 µM with Human alphaherpesvirus 1 [18] and over 300 µM in the series with Human betaherpesvirus 5 [19].
Take `Nc1nc2c(ncn2/C=C2\CC2(CO)CCP(=O)(O)O)c(=O)[nH]1` (centres undefined): the EC50 in the series with Human gammaherpesvirus 4 [10] was over 100 µM; with Human betaherpesvirus 5 [22], over 300 µM; in the series with Human betaherpesvirus 5 [14], over 100 µM; in the series on Human alphaherpesvirus 1 [18], 100 µM; with Human alphaherpesvirus 1 [8], over 300 µM; in the series on Human alphaherpesvirus 2, over 300 µM. For the same molecule, the EC50 with Human alphaherpesvirus 3 [9] stood at 191 µM. For the same molecule, the CC50 in the series with HFF [12] is over 300 µM.

Source of the values: ChEMBL document CHEMBL1158417, “Phosphonate analogues of cyclopropavir phosphates and their E-isomers. Synthesis and antiviral activity” (Bioorg Med Chem, 2009).
